Calls of active or inactive are those of the source. The calls are words filed in the database; no cut-off is given here.
Experiments:
CL1-5 = assay: Reduction in total wild type EGFR levels in gefinitib-insensitive and 24 hrs serum starved human CL1-5 cells at 10 uM pre-incubated for 1 hr before EGF stimulation for 30 mins by Western blot method; assay type: functional
Procedure, shortened: (§1)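 Cells in RPMI-1640 with 10% FBS were plated at 1×10^6 per 10-cm dish, cultured overnight, then kept serum-free for 24 h. They were pre-treated with 10 μM compound for 1 h, serum-free, then stimulated with EGF 20 ng/mL (20 min in methods, 30 min in legend). Whole-cell lysates, 40 μg/lane, were run on 10% SDS-PAGE, blotted to PVDF, probed for pan-EGFR and pEGFR (Tyr1068), and detected by ECL.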

NCI-H1975 = assay: Reduction in total EGFR L858R and T790M mutant levels in gefinitib-resistant and 24 hrs serum starved human NCI-H1975 cells at 10 uM pre-incubated for 1 hr before EGF stimulation for 30 mins by Western blot method; assay type: functional, cell-based; procedure, shortened: as §1
[1] = system: Epidermal growth factor receptor (Homo sapiens), P00533 [L858R,T790M]; conditions: NCI-H1975, at 10 µM
[2] = target: Epidermal growth factor receptor (Homo sapiens) (UniProt P00533); conditions: CL1-5, at 10 µM
IEC-18 = assay: (§2) Cytoprotective activity against 40 uM gefitinib-induced cytotoxicity in rat IEC-18 cells assessed as restoration of cell viability at 5 uM incubated for 24 hrs by MTT assay; assay type: functional
Procedure, shortened: (§3)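 IEC-18 rat intestinal epithelial cells, kept in DMEM with 10% FBS, were seeded at 5×10^3 cells/well and co-treated with compound and gefitinib for 24 h. Stocks were in DMSO, with final DMSO below 0.1%. MTT (0.5 mg/mL) was added for 1.5 h, then DMSO, and absorbance was read at 570 nm. Viability was expressed as proliferative index (%) relative to untreated cells (100%). Triplicate; Student t-test.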

[3] = as §2; assay type: functional; procedure, shortened: as §3

Chain of Epidermal growth factor receptor (Homo sapiens) (P00533 whole entry): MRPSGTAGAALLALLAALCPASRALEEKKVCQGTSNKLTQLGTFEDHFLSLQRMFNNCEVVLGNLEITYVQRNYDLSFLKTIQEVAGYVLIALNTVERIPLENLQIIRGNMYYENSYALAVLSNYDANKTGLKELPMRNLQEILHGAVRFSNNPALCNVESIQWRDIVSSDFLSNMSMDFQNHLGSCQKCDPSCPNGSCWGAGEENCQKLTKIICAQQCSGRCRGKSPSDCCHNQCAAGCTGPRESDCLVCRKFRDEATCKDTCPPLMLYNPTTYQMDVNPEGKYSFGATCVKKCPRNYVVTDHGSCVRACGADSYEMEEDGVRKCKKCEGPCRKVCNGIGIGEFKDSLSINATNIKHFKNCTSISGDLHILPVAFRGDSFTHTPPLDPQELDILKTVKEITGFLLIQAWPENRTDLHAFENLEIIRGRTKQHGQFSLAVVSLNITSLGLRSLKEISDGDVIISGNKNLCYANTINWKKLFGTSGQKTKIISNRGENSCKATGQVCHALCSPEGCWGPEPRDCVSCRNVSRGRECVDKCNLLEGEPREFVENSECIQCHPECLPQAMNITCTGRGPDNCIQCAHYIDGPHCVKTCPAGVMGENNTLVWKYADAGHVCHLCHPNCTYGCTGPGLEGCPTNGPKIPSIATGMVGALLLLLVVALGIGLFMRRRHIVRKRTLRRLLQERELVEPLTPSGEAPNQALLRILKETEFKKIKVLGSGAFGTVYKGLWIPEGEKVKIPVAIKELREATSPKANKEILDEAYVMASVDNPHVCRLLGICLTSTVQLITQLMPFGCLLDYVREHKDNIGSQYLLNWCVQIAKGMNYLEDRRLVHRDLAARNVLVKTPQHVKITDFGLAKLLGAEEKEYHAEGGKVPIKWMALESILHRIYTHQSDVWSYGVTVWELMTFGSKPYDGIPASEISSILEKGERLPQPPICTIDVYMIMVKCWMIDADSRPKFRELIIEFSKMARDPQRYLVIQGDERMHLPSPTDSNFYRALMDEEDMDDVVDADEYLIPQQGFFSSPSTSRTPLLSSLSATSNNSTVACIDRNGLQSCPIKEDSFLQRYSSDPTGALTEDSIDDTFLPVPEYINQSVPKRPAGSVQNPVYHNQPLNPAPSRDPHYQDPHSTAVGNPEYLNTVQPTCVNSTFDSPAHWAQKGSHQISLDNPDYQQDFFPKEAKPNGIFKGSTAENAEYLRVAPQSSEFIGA
Chain of Epidermal growth factor receptor (Homo sapiens), P00533 [L858R,T790M] (P00533 whole entry T790M/L858R, looked up): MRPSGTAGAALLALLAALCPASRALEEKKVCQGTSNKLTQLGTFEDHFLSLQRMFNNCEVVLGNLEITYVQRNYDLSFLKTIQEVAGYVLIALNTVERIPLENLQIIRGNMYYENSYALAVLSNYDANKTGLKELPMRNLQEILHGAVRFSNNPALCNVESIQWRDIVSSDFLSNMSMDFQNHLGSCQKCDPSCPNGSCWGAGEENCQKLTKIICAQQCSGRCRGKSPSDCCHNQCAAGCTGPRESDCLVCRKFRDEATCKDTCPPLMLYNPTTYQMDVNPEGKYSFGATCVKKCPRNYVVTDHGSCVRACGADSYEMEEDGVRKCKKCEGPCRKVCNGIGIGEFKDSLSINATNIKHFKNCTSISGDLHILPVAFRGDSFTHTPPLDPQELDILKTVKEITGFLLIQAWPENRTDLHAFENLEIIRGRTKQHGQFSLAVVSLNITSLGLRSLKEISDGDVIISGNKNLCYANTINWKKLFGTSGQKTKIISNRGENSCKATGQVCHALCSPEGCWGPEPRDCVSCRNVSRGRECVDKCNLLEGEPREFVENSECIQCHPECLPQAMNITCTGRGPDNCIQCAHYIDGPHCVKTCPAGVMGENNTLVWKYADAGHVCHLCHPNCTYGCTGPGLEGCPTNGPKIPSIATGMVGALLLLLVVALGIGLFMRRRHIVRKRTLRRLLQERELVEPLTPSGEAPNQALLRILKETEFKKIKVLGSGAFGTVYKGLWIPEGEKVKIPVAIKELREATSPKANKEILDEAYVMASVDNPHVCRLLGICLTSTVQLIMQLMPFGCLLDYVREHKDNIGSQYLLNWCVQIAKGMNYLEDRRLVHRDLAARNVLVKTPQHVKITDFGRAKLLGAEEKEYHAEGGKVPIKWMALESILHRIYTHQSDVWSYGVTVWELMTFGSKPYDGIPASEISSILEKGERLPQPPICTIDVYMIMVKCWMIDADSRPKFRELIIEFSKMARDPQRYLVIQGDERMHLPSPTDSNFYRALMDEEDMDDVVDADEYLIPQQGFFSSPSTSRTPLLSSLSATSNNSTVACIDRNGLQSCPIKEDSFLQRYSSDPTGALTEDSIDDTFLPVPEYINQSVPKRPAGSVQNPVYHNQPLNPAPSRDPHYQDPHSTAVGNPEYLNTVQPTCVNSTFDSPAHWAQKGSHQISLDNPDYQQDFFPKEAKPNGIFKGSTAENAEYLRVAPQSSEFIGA

inhibition [1]	inhibition [2]	SMILES	inhibition (CL1-5)	inhibition (NCI-H1975)	Activity (IEC-18)	Activity [3]
inactive	inactive	COc1cc(/C=C/C(=O)/C(CCC(=O)O)=C(O)/C=C/c2ccc(O)c(O)c2)ccc1O	inactive	inactive	–	–
inactive	inactive	COc1cc(/C=C/C(=O)/C=C(O)/C=C/c2ccc(OCC(=O)O)c(OC)c2)ccc1OCC(=O)O	inactive	inactive	–	–
Active	Active	COc1cc(/C=C/C(=O)/C(C(C)=O)=C(O)/C=C/c2ccc(O)c(OC)c2)ccc1O	Active	Active	–	–
inactive	inactive	CCOC(=O)CC/C(C(=O)/C=C/c1ccc(OCC(=O)OC)c(OC)c1)=C(O)\C=C\c1ccc(OCC(=O)OC)c(OC)c1	inactive	inactive	–	–
inactive	inactive	COc1cc(/C=C/C(=O)/C(CCC(=O)O)=C(O)/C=C/c2ccc(O)c(OC)c2)ccc1O	inactive	inactive	–	–
Active	Active	COc1ccc(/C=C/C(=O)/C=C(O)/C=C/c2ccc(OC)c(OC)c2)cc1O	Active	Active	Active	–
Active	Active	COc1ccc(/C=C/C(=O)/C(C)=C(O)/C=C/c2ccc(OC)c(OC)c2)cc1OC	Active	Active	–	–
inactive	inactive	CCOC(=O)/C=C/C(C(=O)/C=C/c1ccc(OC)c(OC)c1)=C(O)\C=C\c1ccc(OC)c(OC)c1	inactive	inactive	–	–
Active	inactive	COc1cc(/C=C/C(O)=C/C(=O)/C=C/c2ccc(O)c(O)c2)ccc1O	inactive	Active	–	–
inactive	inactive	CCOC(=O)/C=C/C(C(=O)/C=C/c1ccc(O)c(O)c1)=C(O)\C=C\c1ccc(O)c(OC)c1	inactive	inactive	–	–
Active	Active	COc1cc(/C=C/C(O)=C/C(=O)/C=C/c2ccc(OC)c(OC)c2)ccc1O	Active	Active	Active	–
inactive	Active	CCOC(=O)CC/C(C(=O)/C=C/c1ccc(O)c(OC)c1)=C(O)\C=C\c1ccc(O)c(OC)c1	Active	inactive	–	–
Active	Active	CCOC(=O)CC/C(C(=O)/C=C/c1ccc(OC)c(OC)c1)=C(O)\C=C\c1ccc(O)c(OC)c1	Active	Active	–	–
Active	Active	CCOC(=O)CC/C(C(=O)/C=C/c1ccc(O)c(OC)c1)=C(O)\C=C\c1ccc(O)c(O)c1	Active	Active	–	–
inactive	inactive	CCOC(=O)CC/C(C(=O)/C=C/c1ccc(OC)c(OC)c1)=C(O)\C=C\c1ccc(OC)c(OC)c1	inactive	inactive	–	–
inactive	Active	CCOC(=O)CC/C(C(=O)/C=C/c1ccc(O)c(O)c1)=C(O)\C=C\c1ccc(O)c(O)c1	Active	inactive	–	–
inactive	inactive	CCOC(=O)/C=C/C(C(=O)/C=C/c1ccc(O)c(OC)c1)=C(O)\C=C\c1ccc(O)c(OC)c1	inactive	inactive	–	–

Continued, compound first:

SMILES	inhibition [1]	inhibition [2]	inhibition (CL1-5)	inhibition (NCI-H1975)	Activity (IEC-18)	Activity [3]
COC(=O)COc1ccc(/C=C/C(=O)/C=C(O)/C=C/c2ccc(OCC(=O)OC)c(OC)c2)cc1OC	inactive	inactive	inactive	inactive	–	–
COc1cc(F)c(/C=C/C(=O)/C=C(O)/C=C/c2cc(OC)c(OC)cc2F)cc1OC	Active	Active	Active	Active	–	–
CCOC(=O)CCCOc1ccc(/C=C/C(=O)/C(CCC(=O)OCC)=C(O)/C=C/c2ccc(OCCCC(=O)OCC)c(OC)c2)cc1OC	inactive	inactive	inactive	inactive	–	–
COc1cc(/C=C/C(=O)/C=C(O)/C=C/c2cc(O)c(OC)c(OC)c2)cc(O)c1OC	inactive	inactive	inactive	inactive	–	–
COc1cc(OC)c(OC)cc1/C=C/C(O)=C/C(=O)/C=C/c1ccc(OC)c(OC)c1	Active	Active	Active	Active	–	–
COc1ccc(/C=C/C(=O)/C=C(O)/C=C/c2ccc(OC)c(OC)c2)cc1OC	Active	Active	Active	Active	Active	–
CCOC(=O)CC/C(C(=O)/C=C/c1cc(OC)c(O)c(OC)c1)=C(O)\C=C\c1cc(OC)c(O)c(OC)c1	inactive	inactive	inactive	inactive	–	–
COc1cc(/C=C/C(=O)/C=C(O)/C=C/c2ccc(OCC(=O)Nc3ccccc3)c(OC)c2)ccc1OCC(=O)Nc1ccccc1	inactive	inactive	inactive	inactive	–	–
COc1cc(/C=C/C(O)=C/C(=O)/C=C/c2ccc(O)cc2)ccc1O	inactive	inactive	inactive	inactive	–	–
O=C(O)CC/C(C(=O)/C=C/c1ccc(O)c(O)c1)=C(O)\C=C\c1ccc(O)c(O)c1	inactive	inactive	inactive	inactive	–	–
CCOC(=O)CC/C(C(=O)/C=C/c1cc(O)c(OC)c(OC)c1)=C(O)\C=C\c1cc(O)c(OC)c(OC)c1	Active	Active	inactive	–	–	–
COc1cc(/C=C/C(=O)/C=C(O)/C=C/c2ccc(OCCCC(=O)O)c(OC)c2)ccc1OCCCC(=O)O	inactive	inactive	inactive	inactive	–	–
COc1cc(/C=C/C(=O)CC(=O)/C=C/c2ccc(O)c(OC)c2)ccc1O	–	–	Active	Active	Active	–
COc1ccc(CCC(=O)CC(O)CCc2ccc(OC)c(OC)c2)cc1OC (stereo not given)	inactive	inactive	inactive	inactive	–	–
O=C(/C=C(O)/C=C/c1ccc(O)c(O)c1)/C=C/c1ccc(O)c(O)c1	Active	Active	Active	inactive	–	<=80%
COc1cc(OC)c(OC)cc1/C=C/C(=O)/C=C(O)/C=C/c1cc(OC)c(OC)cc1OC	Active	Active	Active	Active	–	–
COc1ccc(/C=C/C(=O)/C=C(O)/C=C/c2ccc(OC)c(OC)c2OC)cc1OC	Active	Active	Active	Active	–	–
COc1cc(/C=C/C(=O)/C(CCC(=O)O)=C(O)/C=C/c2ccc(OCCCC(=O)O)c(OC)c2)ccc1OCCCC(=O)O	inactive	inactive	inactive	inactive	–	–
CCOC(=O)CCCOc1ccc(/C=C/C(=O)/C=C(O)/C=C/c2ccc(OCCCC(=O)OCC)c(OC)c2)cc1OC	inactive	inactive	inactive	inactive	–	–
COc1ccc(/C=C/C(=O)/C=C(O)/C=C/c2ccc(OC)c(OC)c2OC)c(OC)c1OC	Active	Active	Active	Active	–	–

From ChEMBL document CHEMBL3400092 (2015)
